Measured values taken from ChEMBL document CHEMBL5058577, “EUbOPEN Chemogenomics Library 2 (Multiplex)” (2022).

Tested on: Fibroblast
Test: Multiplex assay against human fibroblast
Assay type: toxicity, cell-based
Outline: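 Live cells were stained at seeding with Hoechst33342, BioTracker Green Microtubule Cytoskeleton Dye, MitoTracker Red and Annexin V Alexa Fluor 680, then imaged on a CQ1 microscope at 37°C and 5% CO2 after compound addition. CellPathfinder machine-learning gating split cells into Hoechst high-intensity objects or normal cells. Normal cells were split into healthy, pyknosed or fragmented nuclei, and pyknosed cells into mitotic or apoptotic. Tubulin, mitochondrial-mass and membrane-permeability phenotypes are per cents of healthy-nucleus cells.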

[1] = 12 h, 1 µM, compound concentration 1 uM, replicate 1
[2] = 12 h, 1 µM, compound concentration 1 uM, replicate 2
[3] = 12 h, 10 µM, compound concentration 10 uM, replicate 1
[4] = 12 h, 10 µM, compound concentration 10 uM, replicate 2
[5] = 24 h, 1 µM, compound concentration 1 uM, replicate 1
[6] = 24 h, 1 µM, compound concentration 1 uM, replicate 2
[7] = 24 h, 10 µM, compound concentration 10 uM, replicate 1
[8] = 24 h, 10 µM, compound concentration 10 uM, replicate 2
[9] = 48 h, 1 µM, compound concentration 1 uM, replicate 1
[10] = 48 h, 1 µM, compound concentration 1 uM, replicate 2
[11] = 48 h, 10 µM, compound concentration 10 uM, replicate 1
[12] = 48 h, 10 µM, compound concentration 10 uM, replicate 2

C[C@H](N)COC(=O)[C@@H](CCCCN)NC(=O)Cc1c(-c2ccc3ccccc3c2)[nH]c2c1ccc1ccccc12
Population Apoptotic (%) [1]: 32% | Population Fragmented Nuclei (%) [1]: 18% | Population Healthy Nuclei (%) [1]: 65% | Population Hoechst High Intensity Objects (%) [1]: 1% | Population Membrane Permeable-Phenotype (%) [1]: 0% | Population Mitochondria Different-Phenotype (%) [1]: 7% | Population Mitotic Cells (%) [1]: 67% | Population Normal (%) [1]: 98% | Population Pyknosed Nuclei (%) [1]: 15% | Population Tubulin-Different-Phenotype (%) [1]: 32% | Total Cell Count [1]: 179 | Population Apoptotic (%) [2]: 50% | Population Fragmented Nuclei (%) [2]: 25% | Population Healthy Nuclei (%) [2]: 51% | Population Hoechst High Intensity Objects (%) [2]: 4% | Population Membrane Permeable-Phenotype (%) [2]: 5% | Population Mitochondria Different-Phenotype (%) [2]: 4% | Population Mitotic Cells (%) [2]: 50% | Population Normal (%) [2]: 95% | Population Pyknosed Nuclei (%) [2]: 23% | Population Tubulin-Different-Phenotype (%) [2]: 36% | Total Cell Count [2]: 170 | Population Apoptotic (%) [3]: 43% | Population Fragmented Nuclei (%) [3]: 13% | Population Healthy Nuclei (%) [3]: 69% | Population Hoechst High Intensity Objects (%) [3]: 2% | Population Membrane Permeable-Phenotype (%) [3]: 1% | Population Mitochondria Different-Phenotype (%) [3]: 8% | Population Mitotic Cells (%) [3]: 56% | Population Normal (%) [3]: 97% | Population Pyknosed Nuclei (%) [3]: 16% | Population Tubulin-Different-Phenotype (%) [3]: 33% | Total Cell Count [3]: 183 | Population Apoptotic (%) [4]: 62% | Population Fragmented Nuclei (%) [4]: 32% | Population Healthy Nuclei (%) [4]: 50% | Population Hoechst High Intensity Objects (%) [4]: 7% | Population Membrane Permeable-Phenotype (%) [4]: 5% | Population Mitochondria Different-Phenotype (%) [4]: 6% | Population Mitotic Cells (%) [4]: 37% | Population Normal (%) [4]: 92% | Population Pyknosed Nuclei (%) [4]: 17% | Population Tubulin-Different-Phenotype (%) [4]: 47% | Total Cell Count [4]: 167 | Population Apoptotic (%) [5]: 53% | Population Fragmented Nuclei (%) [5]: 16% | Population Healthy Nuclei (%) [5]: 66% | Population Hoechst High Intensity Objects (%) [5]: 3% | Population Membrane Permeable-Phenotype (%) [5]: 0% | Population Mitochondria Different-Phenotype (%) [5]: 5% | Population Mitotic Cells (%) [5]: 46% | Population Normal (%) [5]: 96% | Population Pyknosed Nuclei (%) [5]: 17% | Population Tubulin-Different-Phenotype (%) [5]: 30% | Total Cell Count [5]: 179 | Population Apoptotic (%) [6]: 29% | Population Fragmented Nuclei (%) [6]: 25% | Population Healthy Nuclei (%) [6]: 54% | Population Hoechst High Intensity Objects (%) [6]: 7% | Population Membrane Permeable-Phenotype (%) [6]: 3% | Population Mitochondria Different-Phenotype (%) [6]: 7% | Population Mitotic Cells (%) [6]: 70% | Population Normal (%) [6]: 92% | Population Pyknosed Nuclei (%) [6]: 20% | Population Tubulin-Different-Phenotype (%) [6]: 39% | Total Cell Count [6]: 162 | Population Apoptotic (%) [7]: 63% | Population Fragmented Nuclei (%) [7]: 13% | Population Healthy Nuclei (%) [7]: 74% | Population Hoechst High Intensity Objects (%) [7]: 7% | Population Membrane Permeable-Phenotype (%) [7]: 0% | Population Mitochondria Different-Phenotype (%) [7]: 5% | Population Mitotic Cells (%) [7]: 36% | Population Normal (%) [7]: 92% | Population Pyknosed Nuclei (%) [7]: 11% | Population Tubulin-Different-Phenotype (%) [7]: 31% | Total Cell Count [7]: 171 | Population Apoptotic (%) [8]: 50% | Population Fragmented Nuclei (%) [8]: 36% | Population Healthy Nuclei (%) [8]: 50% | Population Hoechst High Intensity Objects (%) [8]: 6% | Population Membrane Permeable-Phenotype (%) [8]: 5% | Population Mitotic Cells (%) [8]: 50% | Population Normal (%) [8]: 93% | Population Pyknosed Nuclei (%) [8]: 13% | Population Tubulin-Different-Phenotype (%) [8]: 54% | Total Cell Count [8]: 159 | Population Apoptotic (%) [9]: 72% | Population Fragmented Nuclei (%) [9]: 21% | Population Healthy Nuclei (%) [9]: 65% | Population Hoechst High Intensity Objects (%) [9]: 5% | Population Membrane Permeable-Phenotype (%) [9]: 0% | Population Mitochondria Different-Phenotype (%) [9]: 7% | Population Mitotic Cells (%) [9]: 27% | Population Normal (%) [9]: 94% | Population Pyknosed Nuclei (%) [9]: 12% | Population Tubulin-Different-Phenotype (%) [9]: 26% | Total Cell Count [9]: 186 | Population Apoptotic (%) [10]: 51% | Population Fragmented Nuclei (%) [10]: 30% | Population Healthy Nuclei (%) [10]: 50% | Population Hoechst High Intensity Objects (%) [10]: 2% | Population Membrane Permeable-Phenotype (%) [10]: 3% | Population Mitochondria Different-Phenotype (%) [10]: 6% | Population Mitotic Cells (%) [10]: 48% | Population Normal (%) [10]: 97% | Population Pyknosed Nuclei (%) [10]: 18% | Population Tubulin-Different-Phenotype (%) [10]: 39% | Total Cell Count [10]: 169 | Population Apoptotic (%) [11]: 46% | Population Fragmented Nuclei (%) [11]: 16% | Population Healthy Nuclei (%) [11]: 68% | Population Hoechst High Intensity Objects (%) [11]: 9% | Population Membrane Permeable-Phenotype (%) [11]: 0% | Population Mitochondria Different-Phenotype (%) [11]: 4% | Population Mitotic Cells (%) [11]: 53% | Population Normal (%) [11]: 90% | Population Pyknosed Nuclei (%) [11]: 15% | Population Tubulin-Different-Phenotype (%) [11]: 35% | Total Cell Count [11]: 185 | Population Apoptotic (%) [12]: 55% | Population Fragmented Nuclei (%) [12]: 36% | Population Healthy Nuclei (%) [12]: 52% | Population Hoechst High Intensity Objects (%) [12]: 5% | Population Membrane Permeable-Phenotype (%) [12]: 7% | Population Mitochondria Different-Phenotype (%) [12]: 8% | Population Mitotic Cells (%) [12]: 44% | Population Normal (%) [12]: 94% | Population Pyknosed Nuclei (%) [12]: 11% | Population Tubulin-Different-Phenotype (%) [12]: 54% | Total Cell Count [12]: 166
